# In the library only some 2.9% were active in any assay of this set; here they are far more common.
# CendR NRP1 mod – modulators of CendR peptide binding to NRP-1, primary screen, biochemical, fluorescence polarization, uHTS; FAM-RPARPAR peptide binding to NRP-1; inhibition, % at 25 µM; 360,000 tested, 0.85% active; AID 602438, 2012; Neuropilin-1 (Homo sapiens), O14786;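 active means inhibition or corrected inhibition above about 18%, plus a signal ratio from 0.5 to 1.5, limit read from the data, passing the limit was not always enough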
# CRFR2-BP antag – antagonists of CRF-BP/CRF-R2 complex, primary screen, cell-based, HEK293, calcium dye fluorescence, uHTS | inhibition, % at 11.8 µM | CRF-induced calcium fluorescence | 350,000 tested, 0.59% active;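 active means inhibition of the ligand-induced calcium signal above about 50% at the single tested concentration, limit read from the data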
# Tn6 DDE FP – inhibitors of Tn6 peptide binding to fibrin DD(E), primary screen, biochemical, fluorescence polarization, human fibrin, Tn6 probe; Fibrin DD(E) TRITC-Tn6 fluorescence polarization displacement; inhibition, % at 8.3 µM; AID 720509, 2013; Fibrinogen beta chain (Homo sapiens), P02675; 370,000 tested, 0.21% active;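 active means inhibition above a per-campaign cutoff: mean of compounds within control limits plus 3 SD, cut at about 15% in these data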;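 further: 0% = median of all compound wells on the plate and 100% = blocking peptide control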
# Target sequence (P02675 whole entry, looked up): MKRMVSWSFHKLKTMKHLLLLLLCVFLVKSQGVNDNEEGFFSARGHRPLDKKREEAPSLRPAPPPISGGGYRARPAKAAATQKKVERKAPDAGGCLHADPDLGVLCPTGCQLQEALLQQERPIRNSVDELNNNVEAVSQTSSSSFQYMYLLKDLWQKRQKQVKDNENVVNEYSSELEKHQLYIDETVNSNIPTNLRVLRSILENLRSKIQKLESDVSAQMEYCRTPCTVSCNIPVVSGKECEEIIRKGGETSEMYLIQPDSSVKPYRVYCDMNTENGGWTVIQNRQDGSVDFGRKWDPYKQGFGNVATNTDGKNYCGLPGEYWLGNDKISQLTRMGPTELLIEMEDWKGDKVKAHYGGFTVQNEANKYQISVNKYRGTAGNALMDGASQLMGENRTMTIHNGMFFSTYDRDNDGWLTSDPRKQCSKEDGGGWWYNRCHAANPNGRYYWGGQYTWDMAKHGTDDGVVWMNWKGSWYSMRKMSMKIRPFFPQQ
# proKLK7 act – proKLK7 zymogen activators, primary screen, biochemical, fluorescence intensity; Kallikrein-7 (Homo sapiens), P49862; purified proKLK7, EDANS-DABCYL substrate fluorescence; 100% is mature enzyme control, 0% vehicle; activation, % at 7 µM; 370,000 tested, 0.9% active;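 active means activation above the mean of all tested compounds plus 3 SD, computed per campaign excluding outliers beyond control limits, cut at about 13% in these data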
# DDE Tn7 FP inh – inhibitors of Tn7 peptide binding to fibrin DD(E), primary screen, biochemical, fluorescence polarization, human fibrin, Tn7 probe; inhibition, % at 8.3 µM; 370,000 tested, 0.13% active; Fibrinogen beta chain (Homo sapiens), P02675; FP displacement of FITC-Tn7 peptide from fibrin DD(E); 0% = median of compound wells per plate; AID 720508, 2013;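 active means inhibition above the mean of compounds falling within the control limits plus 3 SD of them, cut at about 14% in these data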;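 further: 0% = plate median of compound wells and 100% = 10 µM Aha-Tn7 peptide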
#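 Assay system: human fibrin DD(E) protein / Input: 2 µM fibrin DD(E) / Benchmarks: high control of 10 µM Aha-Tn7 peptide / Measured by: fluorescence polarization of the labelled Tn7 tracer / Medium: Tris buffer with calcium and detergent, pH 7.8 / Timing: 10 min compound pre-incubation, 3 h probe incubation at room temperature / Repeats: one replicate per compound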
# CRFBP-R2 agonist – agonists of CRF-BP/CRF-R2 complex, primary screen, cell-based, HEK293, calcium dye fluorescence, uHTS | CRF-binding protein / CRF receptor 2 complex (human) | calcium dye fluorescence (FLIPR); percent of saturating CRF peptide response | activation, % at 13.2 µM | 350,000 tested, 0.46% active;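 active means activation of at least 50%, plus an integration ratio under a set limit after plate pattern correction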;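 further: plate controls were neutral control wells without compound for no effect and CRF at EC100 for full effect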
# Numbers without * were called inactive; x = not tested or not shown.
SMILES,CendR NRP1 mod,CRFR2-BP antag,Tn6 DDE FP,proKLK7 act,DDE Tn7 FP inh,CRFBP-R2 agonist
COC(=O)C1=C(c2cccc(OC)c2OC)C[C@@H]2CC[C@H]1N2C(=O)NCc1ccc(F)cc1,27.3*,3.6,5.3,-0.8,4.3,0.5
Cc1ccccc1[N+](=O)[O-],12.0,51.3*,1.7,0.6,-1.3,13.2
C=C1C(=O)C(C)=C2C(=O)N3Cc4[nH]c5ccccc5c4CC3(C(=O)OC)C12 (configuration not stated),x,x,7.7,1.0,1.0,x
COc1ccc(Cn2c(N)c(C(=O)NCc3ccco3)c3nc4ccccc4nc32)cc1OC,-36.4,-25.1,-2.7,-18.0,0.7,2.9
CC12CCCCC1N(O)CN2O (configuration not stated),23.1*,4.7,10.8,0.0,-1.1,0.2
Cn1cc(/C=C2\C(=O)NC(=O)N(c3ccccc3)C2=O)c2ccccc21,119.8,-70.6,1.5,0.3,1.3,114.5*
CC1=C(C)CC2(C(=O)NC(=S)NC2=O)C(C)C1 (configuration not stated),10.4,-140.2,-0.8,0.0,4.8,150.5*
CC[C@@H](CO)NC(=O)[C@@H]1C=C2c3cccc4c3c(cn4C)C[C@H]2N(C)C1,40.9*,-12.8,8.1,9.6,6.1,18.0
N#CCCC#N,x,x,1.2,-0.6,-7.3,x
CCCCCCCCCCOC(=O)CCN1CC1,3.7,50.8*,x,x,x,8.4
CC(C)(C)c1ccc(O)c(N=Cc2c(O)ccc3ccccc23)c1,-3.6,-73.2,-8.2,0.4,4.3,60.3*
N#CCC[C@@H]1CC[C@]2(CCCN(Cc3ccccn3)C2)O1,x,x,-3.3,0.4,-5.1,x
Cc1c(C=C2C(=O)NC(=O)NC2=O)c(=O)n(-c2ccccc2)n1C,-20.4,19.3,3.6,0.5,-1.7,5.1
O=C(COc1ccccc1)N1CCN(CCN2C(=O)c3cccc4cccc(c34)C2=O)CC1,10.9,-19.3,0.7,0.0,7.8,-5.3
CN1C[C@H](O)[C@H]2C[C@@H]1c1ccccc1O2,x,x,6.4,0.4,-1.5,x
COC(=O)C1C(c2ccc(C)cc2)CC2CCC1N2C (configuration not stated),x,x,0.5,-0.8,-1.3,x
Cc1cc(OC(=O)c2ccco2)c2c3c(c(=O)oc2c1)CCCC3,4.9,40.4,3.9,0.8,2.5,-0.2
C=CCN(CC#CCO)Cc1ccc(OC)cc1OC,x,x,1.4,0.6,1.0,x
CC(C)OC(=O)C1C(c2ccc(I)cc2)CC2CCC1N2C (configuration not stated),x,x,-2.9,-0.7,-8.2,x
COC(=O)C1=C(c2cccc(OC)c2OC)C[C@@H]2CC[C@H]1N2C(=O)NCc1ccccc1,15.9,-6.9,-8.9,0.3,-4.9,-1.5
Cc1ccc(-c2cc(-c3ccccc3)cc(-c3ccccc3)[n+]2-c2ccc(C(=O)O)cc2)cc1,3.5,4.2,5.8,3.0,-2.1,0.4
O=C(CN1CCCC1)Nc1ccc(Cl)cc1C(=O)c1ccccc1,9.2,-7.8,-0.3,0.1,5.6,-1.5
Clc1ccccc1CNC1CN2CCC1CC2 (configuration not stated),25.7*,-5.0,-1.4,0.4,1.9,0.3
O=C(NCCN1CCC2(CC1)C(=O)NCN2c1ccccc1)c1ccccc1F,x,x,-2.6,-0.2,-3.5,x
CCOC(=O)[C@]12Cc3cc(Cl)ccc3[C@H]1N(C1CCCCC1)C(=O)c1cc(OC)ccc12,-2.3,x,-7.2,-0.5,4.9,x
SMILES,CendR NRP1 mod,CRFR2-BP antag,Tn6 DDE FP,proKLK7 act,DDE Tn7 FP inh,CRFBP-R2 agonist
C[C@@H]1CC2C3CC=C4C[C@@H](O)CC[C@]4(C)C3CC[C@]2(C)[C@H]1O (some centres not stated),1.1,7.0,2.5,0.1,7.2,0.9
Cc1c(NP(=O)(C(C)(C)C)C(C)(C)C)c(=O)n(-c2ccccc2)n1C,21.1*,-10.8,0.9,-0.2,-4.7,-1.8
CCOC(=O)C1=C(N)Oc2c(c(=O)oc3ccccc23)C12C(=O)N(C)c1ccccc12 (configuration not stated),-17.0,-4.1,4.2,0.9,-9.1,-2.3
CC(NC(=O)OCc1ccccc1)P(=O)(Oc1ccccc1)Oc1ccccc1 (configuration not stated),x,x,-2.6,0.1,-2.7,x
COc1cc2oc(=O)c(CC(=O)N3C[C@H]4C[C@@H](C3)c3cccc(=O)n3C4)c(C)c2cc1Cl,4.7,5.1,-1.8,-0.2,0.8,1.3
COc1cc2c(cc1OC)-c1c(OC)c(OC)cc3c1[C@H](C2)N(C)CC3,29.2*,-2.2,-1.2,0.0,-4.1,-4.0
O=[N+]([O-])c1ccccc1Cl,-6.5,12.1,-1.8,0.7,3.1,-1.9
COP(=O)(OC)C(C)NC(=O)OCc1ccccc1 (configuration not stated),x,x,0.7,x,-1.1,x
O=C1CC=C2C3CC4N(CCC45c4cc(O)c(O)cc4N1C25)CC3=CCBr (configuration not stated),25.8*,12.3,-8.8,1.2,-3.2,-0.5
CCN(CC)c1ccc(CN2CC=C(c3ccc(F)cc3)CC2)cc1,19.6*,1.7,-0.8,0.5,3.6,2.5
CC(=O)Nc1ccc(OCCF)cc1,26.3*,-5.7,0.3,-0.2,6.6,-1.6
O=C(Nc1ccc(Cl)cc1C(=O)c1ccccc1)c1ccccc1,24.9*,14.2,-10.4,-0.2,-2.2,2.2
Cc1nn(Cc2ccccc2)c(Cl)c1C(=O)NC1CCCc2ccccc21 (configuration not stated),-1.5,90.5*,2.8,0.2,-1.8,1.8
C[N+]1=C(N)NC2=C3CCCCC3ONC2C1 (configuration not stated),x,x,5.8,x,1.9,x
O=c1[nH]c(O)c(/C=C2/C=CC(c3cc(Cl)ccc3Cl)=N2)c(=O)[nH]1,-93.5,-101.7,-4.4,-0.6,1.0,102.7*
C=CCN1C(=O)C2(C(C(=O)OCC)=C(N)Oc3ccccc32)c2c1c1ccccc1oc2=O (configuration not stated),43.7*,14.1,3.1,0.1,0.7,-0.5
